Results on 38 molecules are retold here after ChEMBL document CHEMBL3612005, “Discovery of N-aryl-naphthylamines as in vitro inhibitors of the interaction between HIV integrase and the cofactor LEDGF/p75” (Eur J Med Chem, 2015).

Activity calls are given as the source filed them. The rule behind the calls is not given here.

The CC50 is the concentration at which the toxic effect on the cells reaches its halfway point. One may read the inhibition as the share of the control response that was lost under treatment. For orientation: IC50 means the point on the concentration scale where inhibition reaches its midpoint. The term EC50 denotes the concentration at which the effect is half-maximal.

Tested on in one data set: not listed separately
In words: Cytotoxicity against human MT4 cells assessed as reduction in cell viability by MTT assay. The data set is classed as cell-based.
Conditions: not given
In outline: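 Uninfected MT-4 cells exposed to five-fold serial dilutions of compound; viability measured by MTT reduction to formazan, read spectrophotometrically; CC50 = concentration killing 50% of cells.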
Background: Tetrazolium assays rely on reduction of a dye to a coloured formazan, in cell work by metabolically active cells.
On to `O=C(O)c1ccc(Nc2ccc3ccccc3c2O)cc1`, for which the CC50 was determined as 23.7 µM.

Turning to `Cc1ccc(-c2c(C(OC(C)(C)C)C(=O)O)ccc3sc(C)cc23)cc1` (stereo not given), the CC50 was 96 µM.

For the molecule `COc1ccc(I)cc1Nc1ccc(OC)c2ccccc12`, the 50% cytotoxic concentration (CC50) was determined as 12.5 µM.

Turning to `COC(=O)c1ccc(Nc2cccc3ccccc23)cc1`, the CC50 was determined as 27.5 µM.

Turning to `O=C(O)c1ccc(Nc2ccc(O)c3ccccc23)cc1`, the half-maximal cytotoxic concentration (CC50) was 1.07 µM.

As to `COc1ccc2ccccc2c1Nc1c(OC)ccc2ccccc12`, the 50% cytotoxic concentration (CC50) was found to be 3.41 µM.

`O=C(O)c1cc(Nc2ccc(O)c3ccccc23)ccc1O`: the 50% cytotoxic concentration (CC50) worked out at 126 µM.

Regarding `Fc1ccc(Nc2ccc(F)c3ccccc23)cc1`, the CC50 came out at 38.4 µM.

Consider `CCOC(=O)c1cn(Cc2ccc(C(=O)OC)cc2)c2ccccc2c1=O`, for which the CC50 is 5.63 µM.

The next data set deals with Human immunodeficiency virus type 1 integrase (Human immunodeficiency virus 1) (UniProt Q7ZJM1). In words: Binding affinity to His6-tagged recombinant HIV1 Integrase assessed as inhibition of protein interaction with 3xFLAG-tagged LEDGF/p75 at 100 uM preincubated for 30 mins followed by 3xFLAG-tagged LEDGF/p75 addition measured after 60 mins by AlphaScreen assay relative to control.
Chain of Human immunodeficiency virus type 1 integrase (Human immunodeficiency virus 1) (Q7ZJM1 as listed by the source): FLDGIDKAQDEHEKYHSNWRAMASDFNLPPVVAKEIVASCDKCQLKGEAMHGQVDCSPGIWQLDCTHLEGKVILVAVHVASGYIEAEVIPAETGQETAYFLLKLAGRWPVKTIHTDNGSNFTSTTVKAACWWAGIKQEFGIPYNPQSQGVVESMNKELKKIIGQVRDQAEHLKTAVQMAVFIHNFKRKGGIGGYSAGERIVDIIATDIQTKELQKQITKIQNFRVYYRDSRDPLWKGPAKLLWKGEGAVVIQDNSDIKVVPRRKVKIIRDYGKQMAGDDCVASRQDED
Conditions: not given
In outline:
(§1)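 His6-integrase (300 nM final) preincubated with compound 30 min at 4 °C, then FLAG-LEDGF/p75 (300 nM final) added for 60 min at 4 °C; Ni-chelate donor and anti-FLAG acceptor beads (20 µg/mL each) added, 1 h at 30 °C, light-protected. Buffer: 25 mM Tris-HCl pH 7.4, 150 mM NaCl, 1 mM MgCl2, 0.01% Tween-20, 0.1% BSA. Single-point screen at 100 µM; IC50 determined where inhibition exceeded 50%.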
Turning to `O=C(O)c1ccc(Nc2ccc3ccccc3c2O)cc1`, the inhibition came out at 66%.

With `COc1ccc(S(=O)(=O)c2ccc(OC)c3ccccc23)cc1`, the inhibition result was “inactive”.

On to `COc1ccc(Nc2ccccc2)c2ccccc12`, for which the inhibition result was “inactive”.

For the molecule `COc1ccc(Nc2ccc(OC)c3ccccc23)cc1`, the inhibition worked out at 57%.

On to `O=C(O)c1ccc(Cn2cc(C(=O)O)c(=O)c3ccccc32)cc1`, for which the inhibition amounted to 16%.

In the case of `O=S(=O)(c1ccc(O)cc1)c1ccc(O)c2ccccc12`, the inhibition turned out to be 30%.

Regarding `COC(=O)c1cc(Nc2ccc(OC)c3ccccc23)ccc1OC`, the inhibition entry was “inactive”.

Take `COc1ccc(Nc2ccc(C(=O)O)cc2)c2ccccc12`: the inhibition was determined as 33%.

`CSc1ccc(Nc2ccc(F)c3ccccc23)cc1`: the inhibition result is “inactive”.

Turning to `COc1ccc(Sc2ccc(OC)c3ccccc23)cc1`, the inhibition result was “inactive”.

As to `COC(=O)c1ccc(Nc2ccc(OC)c3ccccc23)cc1`, the inhibition is 59%.

Consider `COC(=O)c1ccccc1Nc1c(OC)ccc2ccccc12`, for which the inhibition result was “inactive”.

`COc1c(Nc2ccccc2)ccc2ccccc12`: the inhibition result is “inactive”.

For the molecule `COc1c(Nc2ccc(C(=O)O)cc2)ccc2ccccc12`, the inhibition result was “inactive”.

With `Oc1ccc(Nc2ccc(O)c3ccccc23)cc1`, the inhibition worked out at 95%.

`COC(=O)c1ccc(Nc2ccc3ccccc3c2OC)cc1`: the inhibition entry is “inactive”.

In the case of `COC(=O)c1ccc(Cn2ccc(=O)c3ccccc32)cc1`, the inhibition stood at 25%.

For the molecule `COC(=O)c1ccc(Cn2cc(C(C)=O)c(=O)c3ccccc32)cc1`, the inhibition came to 46%.

As for `COc1c(Nc2ccc(I)cc2)ccc2ccccc12`, the inhibition result was “inactive”.

On to `Oc1c(Nc2ccccc2)ccc2ccccc12`, for which the inhibition was found to be 61%.

As to `COC(=O)c1ccccc1Nc1c(O)ccc2ccccc12`, the inhibition was found to be 28%.

Consider `CC(=O)c1cn(Cc2ccc(C(=O)O)cc2)c2ccccc2c1=O`, for which the inhibition result is “inactive”.

Take `COc1ccc(I)cc1Nc1ccc(OC)c2ccccc12`: the inhibition amounted to 61%.

In the case of `COC(=O)c1ccc(Nc2ccc3ccccc3c2O)cc1`, the inhibition turned out to be 58%.

On to `O=C(O)c1ccccc1Nc1c(O)ccc2ccccc12`, for which the inhibition is 56%.

`O=C(O)c1ccc(Nc2cccc3ccccc23)cc1`: the inhibition came to 39%.

For the molecule `COC(=O)c1ccc(Nc2cccc3ccccc23)cc1`, the inhibition turned out to be 62%.

Take `O=C(O)c1ccc(Nc2ccc(O)c3ccccc23)cc1`: the inhibition was determined as 95%.

For `COc1ccc2ccccc2c1Nc1c(OC)ccc2ccccc12`, the inhibition is 100%.

Take `COc1ccc(Nc2ccc(OC)c3ccccc23)cc1C(=O)O`: the inhibition was 41%.

Consider `COC(=O)c1ccc(Nc2ccc(O)c3ccccc23)cc1`, for which the inhibition was 49%.

For the molecule `O=C(O)c1ccc(Cn2ccc(=O)c3ccccc32)cc1`, the inhibition entry is “inactive”.

Turning to `O=C(O)c1cc(Nc2ccc(O)c3ccccc23)ccc1O`, the inhibition turned out to be 88%.

Take `Oc1ccc(Sc2ccc(O)c3ccccc23)cc1`: the inhibition turned out to be 38%.

As for `Fc1ccc(Nc2ccc(F)c3ccccc23)cc1`, the inhibition came to 63%.

Turning to `COc1ccccc1Nc1ccc(OC)c2ccccc12`, the inhibition entry was “inactive”.

Consider `CCOC(=O)c1cn(Cc2ccc(C(=O)OC)cc2)c2ccccc2c1=O`, for which the inhibition worked out at 60%.

For another data set, the species on record is Homo sapiens. In words: Inhibition of FLAG-tagged GST (unknown origin) at 100 uM by emission quenching AlphaScreen assay relative to control.
Conditions: not given
In a few lines: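 Emission-quench counter-screen: FLAG-tagged GST (500 nM final) replaces integrase and LEDGF/p75, otherwise run as the AlphaScreen interaction assay (Ni-chelate donor and anti-FLAG acceptor beads, 20 µg/mL each, 1 h at 30 °C; Tris-HCl pH 7.4 buffer). Compound tested at 100 µM; percent inhibition of signal.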
(In general: In Alpha technology, singlet oxygen from a donor bead excites a nearby acceptor bead.)
The molecule `COC(=O)c1cc(Nc2ccc(OC)c3ccccc23)ccc1OC` came in with an inhibition of 92%.

As for `COC(=O)c1ccc(Nc2ccc(OC)c3ccccc23)cc1`, the inhibition result is “inactive”.

The molecule `Oc1ccc(Nc2ccc(O)c3ccccc23)cc1` gave an inhibition of 84%.

Molecule `O=C(O)c1ccc(Nc2ccc(O)c3ccccc23)cc1` had an inhibition of 16%.

`COc1ccc2ccccc2c1Nc1c(OC)ccc2ccccc12` had an inhibition of 74%.

As for `O=C(O)c1cc(Nc2ccc(O)c3ccccc23)ccc1O`, the inhibition came out at 52%.

The target in the next data set is Human immunodeficiency virus type 1 integrase (Human immunodeficiency virus 1, UniProt Q7ZJM1). In words: Binding affinity to His6-tagged recombinant HIV1 Integrase assessed as inhibition of protein interaction with 3xFLAG-tagged LEDGF/p75 preincubated for 30 mins followed by 3xFLAG-tagged LEDGF/p75 addition measured after 60 mins by AlphaScreen assay.
Chain of Human immunodeficiency virus type 1 integrase (Q7ZJM1 whole entry): as the sequence (Q7ZJM1 as listed by the source) above
Conditions: not given
In outline: as §1
As to `O=C(O)c1ccc(Nc2ccc3ccccc3c2O)cc1`, the IC50 was 70.1 µM.

With `COC(=O)c1ccc(Nc2ccc(OC)c3ccccc23)cc1`, the half-maximal inhibitory concentration (IC50) came out at 34.8 µM.

As to `Cc1ccc(-c2c(C(OC(C)(C)C)C(=O)O)ccc3sc(C)cc23)cc1` (stereo not given), the IC50 worked out at 0.046 µM.

As to `COc1ccc(I)cc1Nc1ccc(OC)c2ccccc12`, the IC50 is 28.9 µM.

Turning to `O=C(O)c1ccc(Nc2ccc(O)c3ccccc23)cc1`, the concentration for half-maximal inhibition (IC50) was determined as 2.5 µM.

Turning to `COc1ccc2ccccc2c1Nc1c(OC)ccc2ccccc12`, the IC50 worked out at 13.8 µM.

`O=C(O)c1cc(Nc2ccc(O)c3ccccc23)ccc1O`: the IC50 amounted to 19.1 µM.

Regarding `Fc1ccc(Nc2ccc(F)c3ccccc23)cc1`, the half-inhibitory concentration (IC50) was more than 100 µM.

With `CCOC(=O)c1cn(Cc2ccc(C(=O)OC)cc2)c2ccccc2c1=O`, the half-maximal inhibitory concentration (IC50) was more than 100 µM.

A further data set concerns Human immunodeficiency virus 1. In words: Antiviral activity against HIV1 3B infected in human MT4 cells assessed as protection against virus-induced cytopathic effect by MTT assay. The class given is functional, organism-based. The following applies: Human immunodeficiency virus 1, 3B. In outline: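 MT-4 cells infected with 100–300 CCID50 of HIV-1 IIIB (virus titred in MT-4 cells) with five-fold serial dilutions of compound; protection from viral cytopathic effect read by MTT reduction to formazan, measured spectrophotometrically; EC50 = concentration giving 50% protection.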
(In general: Cytopathic effects are the visible damage that an infection or toxin causes in cultured cells.)
`O=C(O)c1ccc(Nc2ccc3ccccc3c2O)cc1`: the EC50 is more than 23.7 µM.

For `Cc1ccc(-c2c(C(OC(C)(C)C)C(=O)O)ccc3sc(C)cc23)cc1` (stereo not given), the EC50 turned out to be 0.069 µM.

Regarding `COc1ccc(I)cc1Nc1ccc(OC)c2ccccc12`, the concentration giving a half-maximal response (EC50) was more than 12.5 µM.

As to `COC(=O)c1ccc(Nc2cccc3ccccc23)cc1`, the EC50 was more than 27.5 µM.

`O=C(O)c1ccc(Nc2ccc(O)c3ccccc23)cc1`: the EC50 was more than 1.07 µM.

`COc1ccc2ccccc2c1Nc1c(OC)ccc2ccccc12`: the concentration giving a half-maximal response (EC50) is more than 3.41 µM.

Consider `O=C(O)c1cc(Nc2ccc(O)c3ccccc23)ccc1O`, for which the concentration giving a half-maximal response (EC50) is more than 126 µM.

For `Fc1ccc(Nc2ccc(F)c3ccccc23)cc1`, the concentration giving a half-maximal response (EC50) was more than 38.4 µM.

On to `CCOC(=O)c1cn(Cc2ccc(C(=O)OC)cc2)c2ccccc2c1=O`, for which the EC50 is more than 5.63 µM.
